Results as given in PubChem BioAssay AID623964 (The Scripps Research Institute Molecular Screening Center, 2012).
pIC50: −log10 of the molar value. The source made the active and inactive calls.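 The calls were made as follows: active = compounds slowing the HCV NS3-NS4A protease by half at 50 µM or lower, per IC50; inactive = the rest.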

Target: Hepatitis C virus NS3-NS4A protease (single-chain scNS3-4A)
Experiment: HCV scNS3-4A protease cleavage blockers – biochemical, FRET peptide fluorescence, powder samples, selectivity assay for HCV NS3 helicase inhibitor project, late-stage follow-up (AID 623964)
Summary of the method: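 System: single-chain HCV NS3-NS4A protease (scNS3-4A); Input: 10 nM scNS3-4A protease enzyme; Reagent: quenched FRET peptide substrate, 5-FAM donor with QXL 520 quencher; Detection: 5-FAM fluorescence recovery; Evaluation: IC50 from Hill-equation fit of initial velocities; Benchmarks: DMSO-only reference velocity.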

| IC50 | pIC50 | SMILES |
| --- | --- | --- |
| > 100 µM (inactive) | – | Cc1ccc2nc(-c3ccc4nc(-c5ccc(NC(=O)c6ccc7ccccc7c6)cc5)sc4c3)sc2c1S(=O)(=O)O |
| – | 5.22 | Cc1ccc2nc(-c3ccc4nc(-c5ccc(NC(=O)c6ccc(Br)cc6)cc5)sc4c3)sc2c1S(=O)(=O)O |
| inactive | – | COc1cccc2c(=O)c3cc(Cl)cc(C(=O)Nc4cc(Cl)ccn4)c3[nH]c12 |
| – | 4.64 | Cc1ccc2nc(-c3ccc4nc(-c5ccc(NC(=O)c6cc(C(F)(F)F)cc(C(F)(F)F)c6)cc5)sc4c3)sc2c1S(=O)(=O)O |
| – | 4.89 | Cc1ccc2nc(-c3ccc4nc(-c5ccc(NC(=O)c6ccc(Cl)c(Cl)c6)cc5)sc4c3)sc2c1S(=O)(=O)O |
| > 100 µM (inactive) | – | COc1ccc(NC(=O)Nc2ccc(-c3nc4ccc(-c5nc6ccc(C)c(S(=O)(=O)O)c6s5)cc4s3)cc2)cc1 |
| inactive | – | Cc1ccc2nc(-c3ccc4nc(-c5ccc(NC(=O)c6cc(C(F)(F)F)ccc6F)cc5)sc4c3)sc2c1S(=O)(=O)O |
| inactive | – | Cc1cc(C(O)(c2ccc(Nc3ccccc3)cc2)c2ccc(Nc3ccc(S(=O)(=O)O)cc3)cc2)ccc1N (stereo not drawn) |
| inactive | – | Cc1ccc2nc(-c3ccc4nc(-c5ccc(NC(=O)c6ccc(F)cc6)cc5)sc4c3)sc2c1S(=O)(=O)O |
| inactive | – | COc1ccc(C(=O)Nc2ccc(-c3nc4ccc(-c5nc6ccc(C)c(S(=O)(=O)O)c6s5)cc4s3)cc2)cc1 |
| > 100 µM (inactive) | – | CN1CCN(Cc2cc(CN3CCN(C)CC3)c(O)c(=O)c(CN3CCN(C)CC3)c2)CC1 |
| – | 4.41 | Cc1ccc2nc(-c3ccc4nc(-c5ccc(NC(=O)c6ccc(N)cc6)cc5)sc4c3)sc2c1S(=O)(=O)O |
| > 100 µM (inactive) | – | Cc1ccc2nc(-c3ccc4nc(-c5ccc(NC(=O)c6cccc(Cl)c6)cc5)sc4c3)sc2c1S(=O)(=O)O |
| – | 5.15 | Cc1ccc2nc(-c3ccc4nc(-c5ccc(NC(=O)c6ccc7nc(-c8ccc(N)cc8)sc7c6)cc5)sc4c3)sc2c1S(=O)(=O)O |
| – | 4.33 | O=C(CCCCCCC(=O)Nc1ccc(-c2nc3ccccc3[nH]2)cc1)Nc1ccc(-c2nc3ccccc3[nH]2)cc1 |
| – | 5.30 | Cc1ccc2nc(-c3ccc4nc(-c5ccc(NC(=O)c6ccc(C(F)(F)F)cc6)cc5)sc4c3)sc2c1S(=O)(=O)O |
| > 100 µM (inactive) | – | CCOc1ccc2c(NNC(=O)c3cnccn3)c3c(nc2c1)CCCC3 |
| > 100 µM (inactive) | – | Cc1ccc2nc(-c3ccc4nc(-c5ccc(NC(=O)Nc6ccccc6)cc5)sc4c3)sc2c1S(=O)(=O)O |
| > 100 µM (inactive) | – | COC(=O)c1ccc(C(=O)Nc2ccc(-c3nc4ccc(-c5nc6ccc(C)c(S(=O)(=O)O)c6s5)cc4s3)cc2)cc1 |
| – | 4.89 | Cc1ccc2nc(-c3ccc4nc(-c5ccc(NC(=O)Nc6ccc(Cl)cc6)cc5)sc4c3)sc2c1S(=O)(=O)O |
| inactive | – | Cc1ccc2nc(-c3ccc4nc(-c5ccc(NC(=O)c6ccc(C(C)(C)C)cc6)cc5)sc4c3)sc2c1S(=O)(=O)O |
| – | 5.70 | Cc1ccc2nc(-c3ccc4nc(-c5ccc6nc(-c7ccc8nc(-c9ccc(N)cc9)sc8c7)sc6c5)sc4c3)sc2c1S(=O)(=O)O |
| > 100 µM (inactive) | – | Cc1ccc2nc(-c3ccc(NC(=O)c4ccc(NC(=O)Nc5ccccc5)cc4)cc3)sc2c1S(=O)(=O)O |
